The text below walks through data of ChEMBL document CHEMBL3621200, “Toward the discovery of dual HCMV-VZV inhibitors: Synthesis, structure activity relationship analysis, and cytotoxicity studies of long chained 2-uracil-3-yl-N-(4-phenoxyphenyl)acetamides” (Bioorg Med Chem, 2015).

The structures appear in SMILES notation. pEC50: −log10 of the molar value. Active and inactive are the calls of the source. No cut-off for these calls is given here. Bounds are passed on as bounds.

Data set [1] relates to Human betaherpesvirus 5. Nature of the data set: Antiviral activity against human cytomegalovirus AD169 infected in HEL cells assessed as reduction in viral plaque formation. It is filed as functional, organism-based. To be noted: Human betaherpesvirus 5, AD169, HEL. In outline: (§1)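 Confluent HEL fibroblasts were infected with 100 PFU of HCMV in the presence of varying compound concentrations. Plaques were counted once plaque formation was complete in untreated infected controls.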

In data set [2] the test system is Human betaherpesvirus 5. In words: Antiviral activity against human cytomegalovirus Davis infected in HEL cells assessed as reduction in viral plaque formation. In kind it is functional, organism-based. The note with it: Human betaherpesvirus 5, Davis. In outline:
as §1

Data set [3] is described as follows: Cytotoxicity against human cytomegalovirus infected HEL cells assessed as alteration of cell morphology incubated for 3 days by microscopy. The note with it: HEL cells infected with human cytomegalovirus. In kind it is cell-based. The method, boiled down:
(§2)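 Cytotoxicity was given as the minimum cytotoxic concentration (MCC): the compound concentration causing a microscopically detectable change in HEL cell morphology.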

The subject of the next data set is HEL. Nature of the data set: Cytotoxicity against human cytomegalovirus infected HEL cells assessed as cell growth inhibition incubated for 3 days by coulter counter method. In kind it is cell-based. To be noted: 72 h. In outline: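 HEL cells were seeded at 5 × 10^3 cells/well and left to adhere and proliferate for 24 h, then compound-containing medium was added. After 3 days at 37 °C, cells were counted with a Coulter counter.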

Data set [4] is described as follows: Cytotoxicity against Varicella zoster virus infected HEL cells assessed as alteration of cell morphology incubated for 3 days by microscopy. It is filed as cell-based. To be noted: human, HEL cells infected with Varicella zoster virus. The method, boiled down:
as §2

The test system of another data set is Human alphaherpesvirus 1. Nature of the data set: Antiviral activity against HSV1 KOS. In kind it is functional, organism-based. The method, boiled down:
(§3)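 Confluent cell monolayers in 96-well plates were inoculated with 100 CCID50 of virus together with varying compound concentrations. Cytopathicity was scored once it reached completion in untreated infected controls.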

The next data set relates to Human alphaherpesvirus 2. In words: Antiviral activity against HSV2 Lyons. In kind it is functional, organism-based. In outline:
as §3

Data set [5] relates to Human herpesvirus 2 strain G. In words: Antiviral activity against HSV2 G Lyons. It is filed as functional, organism-based.
For another data set, the system named is Vaccinia virus. In words: Antiviral activity against Vaccinia virus Lederle. In kind it is functional, organism-based. To be noted: Orthopoxvirus vaccinia. In outline: (§4)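 Confluent cell monolayers (HEL, Vero, HeLa or MDCK) in 96-well plates were infected with 100 CCID50 of virus in the presence of varying compound concentrations. Cytopathicity was scored once it reached completion in untreated infected controls.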

Data set [6] has as its system Vesicular stomatitis virus. Nature of the data set: Antiviral activity against Vesicular stomatitis virus. It is filed as functional, organism-based. In outline: as §4
A further data set relates to Coxsackievirus B4. Nature of the data set: Antiviral activity against Human coxsackievirus B4. It is filed as functional, organism-based.
For a further data set, the system named is Influenza A virus H3N2. Nature of the data set: Antiviral activity against Influenza A virus H3N2. In kind it is functional, organism-based. The method, boiled down:
as §4

The test system of a further data set is Influenza A virus. Nature of the data set: Antiviral activity against Influenza A virus H1N1. In kind it is functional, organism-based. The method, boiled down:
as §4

The subject of another data set is Influenza B virus. In words: Antiviral activity against Influenza B virus. In kind it is functional, organism-based. In outline:
as §4

A further data set concerns Human respirovirus 3. In words: Antiviral activity against Parainfluenza 3 virus. In kind it is functional, organism-based.
Data set [7] concerns Mammalian orthoreovirus 1. In words: Antiviral activity against Reovirus 1. In kind it is functional.
Another data set concerns Sindbis virus. In words: Antiviral activity against Sindbis virus. In kind it is functional, organism-based.
A further data set has as its system Punta Toro virus. Nature of the data set: Antiviral activity against Punta Toro virus. It is filed as functional, organism-based.
The test system of the next data set is Feline coronavirus. In words: Antiviral activity against Feline coronavirus. In kind it is functional, organism-based.
For data set [8], the system named is Human immunodeficiency virus 1. In words: Antiviral activity against HIV1 3B infected in human CEM cells assessed as reduction in virus- induced cytopathicity incubated for 4 to 5 days by microscopy based virus syncytium formation assay. To be noted: CCRF-CEM. In kind it is functional, organism-based. The method, boiled down:
(§5)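 CEM cells at ~3 × 10^5 cells/mL, infected with 100 CCID50 of HIV per mL in the presence of compound dilutions. Incubated 4–5 days at 37 °C in humidified CO2. Syncytium (giant cell) formation scored by microscopy.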
In general terms: Cytopathic effects are the visible damage that an infection or toxin causes in cultured cells.

In data set [9] the test system is Human immunodeficiency virus 2. Nature of the data set: Antiviral activity against HIV2 ROD infected in human CEM cells assessed as reduction in virus- induced cytopathicity incubated for 4 to 5 days by microscopy based virus syncytium formation assay. It is filed as functional, organism-based. The note with it: ISOLATE ROD, CCRF-CEM. The method, boiled down:
as §5

By pEC50 is commonly meant the negative decadic logarithm of the EC50, by convention in mol/L. By CC50 is commonly meant the concentration giving 50% cytotoxicity. Turning to `N#Cc1ccc(OCCCCCn2ccc(=O)n(CC(=O)Nc3ccc(Oc4ccccc4)cc3)c2=O)cc1`, the pEC50 in the data set on Human betaherpesvirus 5 [1] was 6.28; in the data set on Human betaherpesvirus 5 [2] it was 6.36. In addition, the values for the MCC at 72 h in data set [3] and in [4] were at least 4 µM and over 100 µM, respectively. In the data set with HEL, the CC50 was 4.9 µM. The inhibition entry (in the data set on Human alphaherpesvirus 1; with Human alphaherpesvirus 2; in data set [5]; with Vaccinia virus; in data set [6]; in the data set with Coxsackievirus B4) was “inactive” throughout. Further, the inhibition result (in the data set with Influenza A virus H3N2; in the data set with Influenza A virus; in the data set on Influenza B virus; with Human respirovirus 3; in [7]; in the data set with Sindbis virus) was “inactive” throughout. In addition, the inhibition entry (with Punta Toro virus; with Feline coronavirus; in [8]; in data set [9]) was “inactive” each time.
Take `O=C(Cn1c(=O)ccn(CCCCCOc2ccccc2)c1=O)Nc1ccc(Oc2ccccc2)cc1`: the pEC50 with Human betaherpesvirus 5 [1] was 5.44; in the data set with Human betaherpesvirus 5 [2], 5.40. The MCC at 72 h in [3] is at least 20 µM; in data set [4] it was over 100 µM. In the data set on HEL, the CC50 turned out to be 5.4 µM. Also, the inhibition result (in the data set on Human alphaherpesvirus 1; in the data set with Human alphaherpesvirus 2; in [5]; in the data set on Vaccinia virus; in data set [6]; with Coxsackievirus B4) was “inactive” each time. Also, the inhibition entry (in the data set on Influenza A virus H3N2; in the data set with Influenza A virus; with Influenza B virus; with Human respirovirus 3; in [7]; in the data set on Sindbis virus) was “inactive” in each case. In addition, the inhibition entry (with Punta Toro virus; in the data set on Feline coronavirus; in data set [8]; in data set [9]) was “inactive” in each case.
As to `O=C(Cn1c(=O)ccn(Cc2ccc(Oc3ccc(Br)cc3)cc2)c1=O)Nc1ccc(Oc2ccccc2)cc1`, the negative logarithm of the EC50 (pEC50) in the data set on Human betaherpesvirus 5 [1] and with Human betaherpesvirus 5 [2] was under 6.10 in each case. Besides, the MCC at 72 h in [3] worked out at 4 µM; in data set [4] it was 20 µM. Moreover, the inhibition entry (with Human alphaherpesvirus 1; in the data set with Human alphaherpesvirus 2; in data set [5]; in the data set on Vaccinia virus; in data set [6]; in the data set with Coxsackievirus B4) was “inactive” throughout. In addition, the inhibition result (in the data set with Influenza A virus H3N2; in the data set on Influenza A virus; in the data set with Influenza B virus; in the data set on Human respirovirus 3; in data set [7]; with Sindbis virus) was “inactive” in each case. In addition, the inhibition entry (in the data set on Punta Toro virus; with Feline coronavirus; in data set [8]; in data set [9]) was “inactive” in each case.
`Nc1nc(O)c2ncn(COC(CO)CO)c2n1` [GANCICLOVIR]: the MCC at 72 h in data set [3] was over 350 µM. Besides, in the data set on HEL, the CC50 is at least 319 µM.
In the case of `Nc1ccn(C[C@@H](CO)OCP(=O)(O)O)c(=O)n1` [CIDOFOVIR], the pEC50 in the data set on Human betaherpesvirus 5 [2] is 6.08. Moreover, in data set [3], the MCC at 72 h is over 300 µM. Moreover, the CC50 in the data set with HEL is at least 208 µM.
Turning to `O=C(Cn1c(=O)ccn(CCCCCOc2ccc(Br)cc2)c1=O)Nc1ccc(OCc2ccccc2)cc1`, the results for the pEC50 with Human betaherpesvirus 5 [1] and in the data set with Human betaherpesvirus 5 [2] were under 4.70 and 5.40, respectively. Besides, the MCC at 72 h in data set [3] and in data set [4] was at least 20 µM in each case. The inhibition entry (with Human alphaherpesvirus 1; in the data set on Human alphaherpesvirus 2; in data set [5]; in the data set with Vaccinia virus; in data set [6]; with Coxsackievirus B4) was “inactive” throughout. The inhibition result (in the data set on Influenza A virus H3N2; in the data set on Influenza A virus; with Influenza B virus; with Human respirovirus 3; in data set [7]; in the data set with Sindbis virus) was “inactive” in each case. Also, the inhibition result (in the data set with Punta Toro virus; in the data set with Feline coronavirus; in data set [8]; in data set [9]) was “inactive” throughout.
Take `O=C(Cn1c(=O)ccn(CCCCCOc2ccc(Br)cc2)c1=O)Nc1ccccc1`: the pEC50 with Human betaherpesvirus 5 [1] and with Human betaherpesvirus 5 [2] was under 5.40 each time. In addition, the MCC at 72 h in data set [3] is 20 µM; in data set [4], at least 20 µM. The inhibition entry (in the data set on Human alphaherpesvirus 1; with Human alphaherpesvirus 2; in [5]; in the data set on Vaccinia virus; in data set [6]; in the data set on Coxsackievirus B4) was “inactive” in each case. The inhibition result (in the data set with Influenza A virus H3N2; with Influenza A virus; with Influenza B virus; in the data set on Human respirovirus 3; in [7]; in the data set with Sindbis virus) was “inactive” throughout. Moreover, the inhibition entry (with Punta Toro virus; with Feline coronavirus; in [8]; in data set [9]) was “inactive” each time.
For `O=C(Cn1c(=O)ccn(CCCCCCc2ccccc2)c1=O)Nc1ccc(Oc2ccccc2)cc1`, the pEC50 in the data set with Human betaherpesvirus 5 [1] and in the data set on Human betaherpesvirus 5 [2] was under 4.70 in each case. Also, the MCC at 72 h in [3] was 100 µM; in [4] it was over 100 µM. The inhibition result (in the data set with Human alphaherpesvirus 1; in the data set on Human alphaherpesvirus 2; in data set [5]; with Vaccinia virus; in data set [6]; in the data set with Coxsackievirus B4) was “inactive” throughout. The inhibition result (with Influenza A virus H3N2; in the data set with Influenza A virus; in the data set on Influenza B virus; with Human respirovirus 3; in data set [7]; in the data set on Sindbis virus) was “inactive” each time. The inhibition entry (with Punta Toro virus; with Feline coronavirus; in data set [8]; in data set [9]) was “inactive” in each case.
For the compound `O=C(Cn1c(=O)c(I)cn(CCCCCOc2ccc(Br)cc2)c1=O)Nc1ccc(Oc2ccccc2)cc1`, the pEC50 in the data set on Human betaherpesvirus 5 [1] and in the data set on Human betaherpesvirus 5 [2] was under 4.70 throughout. Moreover, the values for the MCC at 72 h in data set [3] and in data set [4] were 100 µM and over 100 µM, respectively. Further, the inhibition result (with Human alphaherpesvirus 1; in the data set on Human alphaherpesvirus 2; in data set [5]; in the data set with Vaccinia virus; in [6]; with Coxsackievirus B4) was “inactive” each time. The inhibition result (in the data set with Influenza A virus H3N2; in the data set with Influenza A virus; in the data set with Influenza B virus; in the data set with Human respirovirus 3; in data set [7]; in the data set on Sindbis virus) was “inactive” each time. Further, the inhibition entry (in the data set with Punta Toro virus; in the data set on Feline coronavirus; in data set [8]; in [9]) was “inactive” each time.
As for `O=C(Cn1c(=O)ccn(COCCOCc2ccc(Br)cc2)c1=O)Nc1ccc(Oc2ccccc2)cc1`, the pEC50 in the data set with Human betaherpesvirus 5 [1] and in the data set with Human betaherpesvirus 5 [2] was under 4.70 throughout. In addition, the MCC at 72 h was 100 µM in data set [3] and over 100 µM in data set [4]. Further, the inhibition result (in the data set on Human alphaherpesvirus 1; with Human alphaherpesvirus 2; in data set [5]; in the data set on Vaccinia virus; in data set [6]; with Coxsackievirus B4) was “inactive” in each case. In addition, the inhibition entry (in the data set with Influenza A virus H3N2; with Influenza A virus; in the data set with Influenza B virus; with Human respirovirus 3; in data set [7]; in the data set with Sindbis virus) was “inactive” throughout. Also, the inhibition result (with Punta Toro virus; in the data set on Feline coronavirus; in data set [8]; in data set [9]) was “inactive” throughout.
